This is a sample that favours compounds with a hit; in the whole collection about 0.99% have one here.
DYRK1A inh – inhibitors of rat Dyrk1A kinase. Q63470. ADP-Glo luminescence, NFATc1 peptide. inhibition, % at 12.5 µM. 0.43% of 310,000 active; in the data active means inhibition above about 50%
GSK3A inh – inhibitors of human GSK-3 alpha kinase; P49840; ADP-Glo luminescence, 60 min; inhibition, % at 10 µM; 0.1% of 320,000 active;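 active means more than half of replicates show inhibition above 20%; inconclusive means some but at most half of replicates above 20% inhibition; inactive means no replicate shows inhibition above 20%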;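 further: GST-tagged GSK-3 alpha with peptide substrate and 25 µM ATP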
STK33 kinase inh – inhibitors of human STK33 kinase | AID 2661 | inhibition, % at 10 µM | purified STK33, MBP phosphorylation, ADP-Glo luminescence | 0.073% of 320,000 active | Q9BYT3;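 active means inhibition at or above 25%, using the most active replicate where run in duplicate; inactive means inhibition below 25%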
Rce1 inhib – inhibitors of yeast Ras-converting enzyme; Q03530; yeast membranes, quenched prenylated peptide cleavage fluorescence; calls only; 0.27% of 290,000 active;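 active means fall in fluorescence gain of 50% or more versus controls, with final raw signal at or below 3038400; inconclusive means same 50% fall but final raw signal above 3038400; inactive means fall in fluorescence gain under 50%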
Target sequence (Q03530 whole entry, looked up): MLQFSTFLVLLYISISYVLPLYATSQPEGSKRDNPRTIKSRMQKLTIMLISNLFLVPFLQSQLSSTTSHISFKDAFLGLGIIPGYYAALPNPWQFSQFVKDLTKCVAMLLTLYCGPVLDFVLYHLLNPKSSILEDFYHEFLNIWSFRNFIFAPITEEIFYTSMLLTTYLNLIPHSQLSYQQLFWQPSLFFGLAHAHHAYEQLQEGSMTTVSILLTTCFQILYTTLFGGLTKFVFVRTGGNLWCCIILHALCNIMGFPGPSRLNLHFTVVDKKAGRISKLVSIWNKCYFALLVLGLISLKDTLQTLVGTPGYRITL
GSK3B inh – human GSK3beta kinase inhibition; P49841; GST-GSK3beta kinase, ADP-Glo luminescence, 60 min; stronger effect = lower value; activity score (negative = inhibition), % at 10 µM; 0.038% of 300,000 active; AID 2097;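 active means more than half of replicate wells score below -50%, meaning over 50% inhibition versus plate controls; inconclusive means some replicates but at most half score below -50%; inactive means no replicate scores below -50%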
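Test system: GST-fused GSK3beta enzyme, cell-free | Quantity: 1.6 ng GST-GSK3beta enzyme per well | Reagent: 25 µM ATP with peptide substrate | Schedule: 60 min enzyme reaction, room temperature | Signal: Luminescent ADP-Glo measurement of ADP formed | Read-out basis: Score relative to plate controls | Control set: DMSO and 20 µM GW8510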
AI-2 QS mod – Vibrio harveyi AI-2 quorum sensing modulation | Vibrio harveyi JMH597 AI-2 luminescence/OD600 ratio, 9 h; stronger effect = lower value; strain lacks LuxN and CqsS sensors; 0 = neutral-control median | AID 2094 | 0.4% of 300,000 active | activity change, % at 7.5 µM; in the data active means activity change below about -75%, passing the limit was not always enough; inconclusive means no clear call, values can overlap the other calls;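 further: luminescence divided by OD600 gain over 9 h not by final OD600 alone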
Large screens that a line does not name were inactive.

CCn1nc(C)cc1-c1nnc(Sc2ncc([N+](=O)[O-])s2)n1C	AI-2 QS mod -238
O=C(COC(=O)Cc1ccccc1F)Nc1ccc(SC(F)F)cc1	none
Cc1ccc(S(=O)(=O)Cn2nnnc2C(CC(C)C)N2CCN(C3CCCC3)CC2)cc1 (stereo not drawn)	none
Oc1ccc(/C=C/c2ccnc3ccccc23)cc1	STK33 kinase inh 25.3
COc1ccc(/C=N/NS(=O)(=O)c2ccc(C)cc2)cc1	AI-2 QS mod -82.8
O=C(N/N=C/c1ccc(-c2ccc([N+](=O)[O-])cc2)o1)C(O)c1ccccc1 (stereo not drawn)	none
O=C(N/N=C/c1cn(Cc2ccccc2)c2ccccc12)c1cc(O)cc(O)c1	Rce1 inhib active (no result: DYRK1A inh)
COc1ccc(OC)c(Cc2nnc(CCC(=O)N3CCCCC3)o2)c1	none (no result: DYRK1A inh)
O=c1ccc2cc3c([nH]c4ccc(Br)cc43)oc-2c1O	DYRK1A inh 71, STK33 kinase inh 39
O=C(NNC(=O)c1cc(Cl)ccc1[N+](=O)[O-])c1csc(N2CCOCC2)n1	none
CCn1c2ccccc2c2cc(/C=N/NC(=O)c3ccc(O)cc3)ccc21	Rce1 inhib active (no result: GSK3A inh, STK33 kinase inh)
COc1cccc(OC)c1C(=O)NNS(=O)(=O)c1ccc2ccccc2c1	none (no result: GSK3A inh)
Cc1ccc2nc(N(CCCN(C)C)C(=O)c3ccc4c(c3)CCCC4)sc2c1	none
O=C(O)/C(=C\c1cccc(OCc2ccccc2)c1)c1ccc(F)cc1	none
CCOC(=O)c1cc(-c2ccccc2)n(CC2CC(c3ccc(OC)cc3)=NO2)n1 (stereo not drawn)	Rce1 inhib inconclusive
Clc1ccccc1/C=C/c1ccnc2ccccc12	none
O=[N+]([O-])c1c(-c2cn[nH]c2)n[nH]c1-c1cn[nH]c1	GSK3A inh 67
CCOC(=O)c1cc2c(=O)n3cccc(C)c3nc2n(CC(C)C)c1=NC(=O)c1ccco1	Rce1 inhib active (no result: DYRK1A inh)
O=C(CCl)N1CCN(S(=O)(=O)Cc2ccccc2)CC1	none (no result: Rce1 inhib, GSK3B inh, AI-2 QS mod)
COC(=O)c1c(NC(=O)CN2C(=O)NC3(CCC(C)CC3)C2=O)sc2c1CCC2 (stereo not drawn)	none (no result: Rce1 inhib, GSK3B inh, AI-2 QS mod)
Cc1cccc(N2CCN(CCCNC(=O)c3ccc(NC(=O)C4=CSCCO4)cc3)CC2C)c1 (stereo not drawn)	STK33 kinase inh 46
COc1ccc(OC)c(Nc2nc(N)c([N+](=O)[O-])c(NC3CCCCC3)n2)c1	none
COc1cc(/C=C/C(=O)OCC(=O)N2CCN(S(=O)(=O)c3ccc(C)cc3C)CC2)cc(Cl)c1OC	none (no result: GSK3A inh, STK33 kinase inh, Rce1 inhib, GSK3B inh, AI-2 QS mod)
c1ccc(Nc2ccccn2)cc1	none
CSc1nc2ncc3c(n2n1)CC1c2ccccc2CCN1C3=O (stereo not drawn)	GSK3A inh 72.2
Cn1cc(C(=O)Nc2ccc(C#N)cc2)c2ccccc2c1=O	none
CSc1nnc(-c2sc(-c3ccccc3)nc2C)n1C	Rce1 inhib active
CCOCCc1nnc(NC(=O)CN2C(=O)c3ccccc3C2=O)s1	AI-2 QS mod -89.2
O=C1[C@H]2[C@@H](/C=C/c3ccccc3)N3C(=O)CN(Cc4ccccn4)C(=O)[C@@]3(Cc3ccccc3)[C@H]2C(=O)N1c1ccccc1	none
COc1cc2c(cc1OC)C(Cc1ccc(O)c(Oc3ccc(C[C@H]4c5cc(OC)c(OC)cc5CCN4C)cc3)c1)N(C)CC2 (stereo partly drawn)	none (no result: DYRK1A inh, Rce1 inhib, GSK3B inh, AI-2 QS mod)
Cn1c2ccccc2c2cc(/C=N/NC(=O)c3ccc(O)cc3O)ccc21	none
C[C@H](CO)N1C[C@H](C)[C@@H](CN(C)S(=O)(=O)c2ccc(F)cc2)Oc2ccc(NC(=O)C3CCCCC3)cc2C1=O	none (no result: Rce1 inhib, GSK3B inh, AI-2 QS mod)
CCn1c2ccccc2c2cc(/C=N/NC(=O)c3cc(O)cc(O)c3)ccc21	Rce1 inhib active
Cc1ccc(S(=O)(=O)N2CCN(C(=O)c3cc4c(C)nn(-c5ccccc5)c4s3)CC2)cc1	Rce1 inhib active
COc1cc2c(cc1OC)C(C)N(C(=O)c1cc3c(=O)oc4ccc(C)cc4c3s1)CC2 (stereo not drawn)	Rce1 inhib active (no result: GSK3A inh)
COC(=O)c1nnn(-c2nonc2N)c1CSCCO	GSK3A inh 67, GSK3B inh -74
CN1CCc2c(sc3c2c(=O)n(-c2ccccc2)c2n[nH]c(=S)n32)C1	GSK3A inh 80, STK33 kinase inh 36, GSK3B inh -50
COc1ccc(CNc2nc3ccccc3s2)cc1OC	STK33 kinase inh 88.6
NCCCNc1nc(N)c([N+](=O)[O-])c(NC2CCCCC2)n1	GSK3A inh 73.3
CCC(C)NC(=O)c1cc2c(=O)n3cccc(C)c3nc2s1 (stereo not drawn)	Rce1 inhib active
CN(C)CCCNc1ccc(-c2cc(Nc3cccc(Cl)c3)ncn2)cn1	GSK3B inh -85.8
Cc1cccc(NC(=O)C2(c3ccc([N+](=O)[O-])cc3)CCCC2)c1	Rce1 inhib active
COc1ccc(C(CNC(=O)c2cccc(S(=O)(=O)Nc3ccc(F)cc3)c2)N2CCCCC2)cc1 (stereo not drawn)	none (no result: GSK3A inh, STK33 kinase inh, Rce1 inhib, GSK3B inh, AI-2 QS mod)
O=c1c2ccccc2nc2n1CCCCN2	Rce1 inhib active
CC(=O)OC1CCC2(C)C(COc3ccc4ccc(=O)oc4c3)C(C)(O)CCC2C1(C)C (stereo not drawn)	Rce1 inhib active (no result: GSK3A inh)
CCNC(=S)N/N=C/c1cn(Cc2ccccc2F)c2ccccc12	none
COC(=O)c1cnn(-c2cc(Oc3cccc(C)c3)ncn2)c1N	AI-2 QS mod -87.6
COCCNc1nc(N)c([N+](=O)[O-])c(NC2CCCCC2)n1	GSK3A inh 61.4
CC1CCC2(CC1)NC(=O)N(CC(=O)Nc1sc3c(c1C(N)=O)CCC3)C2=O (stereo not drawn)	GSK3A inh 77.8
COCCCNC(=O)c1cc2cc3cc(OC)ccc3nc2o1	Rce1 inhib active
Cc1sc2ncnc(Nc3ccc(O)cc3)c2c1C	none
CCOc1ccc(NC(=O)CN(C)C(=O)CCNC(=O)c2ccco2)cc1OCC	none (no result: DYRK1A inh, Rce1 inhib, GSK3B inh, AI-2 QS mod)
Cc1ccc(NC(=S)Nc2ccc3cn[nH]c3c2)c(C)c1	DYRK1A inh 71.2, STK33 kinase inh 32.5
Cc1ccc(S(=O)(=O)N2CCN(C(=O)CN3C(=O)c4ccc([N+](=O)[O-])cc4C3=O)CC2)cc1C	none (no result: Rce1 inhib, GSK3B inh, AI-2 QS mod)
COc1ccc2c(c1O)C(=O)c1ccccc1C2=O	none (no result: DYRK1A inh)
Nc1nc(Cl)nc2c1ncn2C1CC(O)C(CO)O1 (stereo not drawn)	AI-2 QS mod -91.3
O=C(Nn1cnc2ccccc2c1=O)c1ccc(Cl)c([N+](=O)[O-])c1	none
Cc1cc(O)c2c(c1)C(=O)[C@@]13Oc4c5c(c(O)c6c(O)cc(C)cc46)C(=O)C[C@H](O)[C@H]5[C@@H]1[C@@H](O)CC(=O)C3=C2O	none (no result: GSK3A inh, STK33 kinase inh, Rce1 inhib, GSK3B inh, AI-2 QS mod)
CSc1ncccc1C(=O)N1CCCC(N2CCN(c3ccccc3F)CC2)C1 (stereo not drawn)	none
COc1cc(/C=N/Nc2ccc(C(F)(F)F)cn2)cc(OC)c1O	none (no result: GSK3A inh, STK33 kinase inh)
Cc1ccnc(NC(=O)CNC(=O)c2ccc(Br)o2)c1	AI-2 QS mod -85
Clc1ccc(CN2CCc3c([nH]c4ccccc34)C2)cc1Cl	Rce1 inhib active
O=C(CCSc1ccc(F)cc1)NNC(=O)c1ccc([N+](=O)[O-])cc1	none (no result: DYRK1A inh, Rce1 inhib, GSK3B inh, AI-2 QS mod)
CCCCCCCCCCOC(=O)Cn1c(COc2ccccc2)[n+](C)c2ccccc21	none
COc1ccc(-c2c(-c3ccsc3)oc3ccc(N4CCOCC4)cc23)cn1	Rce1 inhib active
